Test results taken from ChEMBL document CHEMBL3399927, “Identification of novel inhibitors of Aurora A with a 3-(pyrrolopyridin-2-yl)indazole scaffold” (Bioorg Med Chem, 2015).

Key:
KB = test: Antiproliferative activity against human KB cells after 72 hrs by MTT assay; type: functional, cell-based
How it was run: (§1)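 Cells grown in RPMI-1640 with heat-inactivated 10% FBS, penicillin 100 units/mL and streptomycin 100 μg/mL, at 37 °C under 20% O2, 5% CO2. Compounds dissolved in DMSO at 10.0 mg/mL (stock), then diluted. Cells were plated for 24 h, exposed to a range of concentrations for 72 h, and viability was read by MTT. IC50 is 50% absorbance inhibition versus control cells; means of three experiments.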

A549 = test: Antiproliferative activity against human A549 cells after 72 hrs by MTT assay; type: functional, cell-based; settings: A549, 72 h
[1] = Antiproliferative activity against human HCT116 cells after 72 hrs by MTT assay; type: functional, cell-based; settings: HCT-116, 72 h; how it was run: as §1
[2] = Antiproliferative activity against human HL60 cells after 72 hrs by MTT assay; type: functional, cell-based; settings: HL-60, 72 h; how it was run: as §1
[3] = Antiproliferative activity against human SMMC7721 cells after 72 hrs by MTT assay; type: functional, cell-based; settings: SMMC-7721, 72 h; how it was run: as §1
[4] = molecular target: Cyclin-dependent kinase 2 (Homo sapiens) (UniProt P24941); test: Inhibition of CDK2 (unknown origin) at 1 ug/ml relative to control
[5] = molecular target: Glycogen synthase kinase-3 beta (Homo sapiens) (UniProt P49841); test: Inhibition of GSK3beta (unknown origin) at 1 ug/ml relative to control
Glycogen synthase kinase-3 beta (Homo sapiens), sequence (P49841 whole entry, looked up): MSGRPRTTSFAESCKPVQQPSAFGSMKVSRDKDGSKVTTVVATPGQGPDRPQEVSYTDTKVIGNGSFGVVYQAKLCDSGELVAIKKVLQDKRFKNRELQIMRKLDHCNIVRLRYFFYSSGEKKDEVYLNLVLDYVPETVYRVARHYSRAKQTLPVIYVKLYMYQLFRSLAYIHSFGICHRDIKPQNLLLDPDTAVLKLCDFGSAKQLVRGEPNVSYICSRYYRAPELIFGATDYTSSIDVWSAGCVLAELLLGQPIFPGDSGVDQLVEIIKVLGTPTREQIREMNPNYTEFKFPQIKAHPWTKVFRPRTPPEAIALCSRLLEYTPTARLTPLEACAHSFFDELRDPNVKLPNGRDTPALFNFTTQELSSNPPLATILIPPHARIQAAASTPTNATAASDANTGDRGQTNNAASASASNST

[6] = molecular target: Protein kinase C (PKC) (Homo sapiens) (UniProt O94806+P41743+P17252+P05129+Q05655+P05771+Q05513+Q02156+P24723+Q15139+Q04759); test: Inhibition of PKC (unknown origin) at 1 ug/ml relative to control
How it was run: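 Fixed-concentration screen at 1 µg/mL with a Z'-LYTE kinase assay kit.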

Aurora kinase A = molecular target: T1, Aurora kinase A (Homo sapiens, UniProt O14965); test: Inhibition of human full length Aurora A by Z'-LYTE assay
T1 sequence (O14965 whole entry): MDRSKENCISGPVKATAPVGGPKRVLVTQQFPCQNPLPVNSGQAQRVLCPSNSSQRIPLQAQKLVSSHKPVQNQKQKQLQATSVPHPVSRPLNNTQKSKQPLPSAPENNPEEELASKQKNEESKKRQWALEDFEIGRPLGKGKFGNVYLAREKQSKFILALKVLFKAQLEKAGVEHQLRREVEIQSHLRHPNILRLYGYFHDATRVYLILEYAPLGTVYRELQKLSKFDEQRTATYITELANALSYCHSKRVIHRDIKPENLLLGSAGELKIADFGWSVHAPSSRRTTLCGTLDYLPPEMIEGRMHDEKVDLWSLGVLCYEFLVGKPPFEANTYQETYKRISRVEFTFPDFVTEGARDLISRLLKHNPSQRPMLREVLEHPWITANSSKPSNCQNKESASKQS

[7] = molecular target: T2, Inhibitor of nuclear factor kappa-B kinase subunit beta (Homo sapiens) (UniProt O14920); test: Inhibition of IKKbeta (unknown origin) at 1 ug/ml relative to control
T2 sequence (whole entry): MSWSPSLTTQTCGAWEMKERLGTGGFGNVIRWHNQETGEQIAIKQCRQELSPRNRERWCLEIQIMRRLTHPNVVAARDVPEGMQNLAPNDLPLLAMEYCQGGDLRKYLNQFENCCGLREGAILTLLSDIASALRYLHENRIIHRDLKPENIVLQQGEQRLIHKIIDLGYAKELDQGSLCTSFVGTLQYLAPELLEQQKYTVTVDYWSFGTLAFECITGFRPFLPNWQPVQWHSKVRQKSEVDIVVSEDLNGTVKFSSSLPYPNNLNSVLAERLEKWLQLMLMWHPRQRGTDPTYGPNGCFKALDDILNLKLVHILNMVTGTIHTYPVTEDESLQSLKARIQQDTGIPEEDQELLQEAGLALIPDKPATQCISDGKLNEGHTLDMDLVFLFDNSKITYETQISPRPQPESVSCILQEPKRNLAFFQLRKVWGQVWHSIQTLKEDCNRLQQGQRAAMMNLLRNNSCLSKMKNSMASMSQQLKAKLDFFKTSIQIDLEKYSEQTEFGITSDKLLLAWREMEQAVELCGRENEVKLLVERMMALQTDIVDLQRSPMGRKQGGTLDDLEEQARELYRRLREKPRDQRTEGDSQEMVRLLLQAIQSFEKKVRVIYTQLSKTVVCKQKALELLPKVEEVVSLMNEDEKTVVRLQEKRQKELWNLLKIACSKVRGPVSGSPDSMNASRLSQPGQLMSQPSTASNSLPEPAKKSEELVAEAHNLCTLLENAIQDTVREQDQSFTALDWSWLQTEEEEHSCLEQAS

[8] = molecular target: Dual specificity mitogen-activated protein kinase kinase 1 (Homo sapiens) (UniProt Q02750); test: Inhibition of MEK1 (unknown origin) at 1 ug/ml relative to control
Dual specificity mitogen-activated protein kinase kinase 1 (Homo sapiens), sequence (Q02750 whole entry): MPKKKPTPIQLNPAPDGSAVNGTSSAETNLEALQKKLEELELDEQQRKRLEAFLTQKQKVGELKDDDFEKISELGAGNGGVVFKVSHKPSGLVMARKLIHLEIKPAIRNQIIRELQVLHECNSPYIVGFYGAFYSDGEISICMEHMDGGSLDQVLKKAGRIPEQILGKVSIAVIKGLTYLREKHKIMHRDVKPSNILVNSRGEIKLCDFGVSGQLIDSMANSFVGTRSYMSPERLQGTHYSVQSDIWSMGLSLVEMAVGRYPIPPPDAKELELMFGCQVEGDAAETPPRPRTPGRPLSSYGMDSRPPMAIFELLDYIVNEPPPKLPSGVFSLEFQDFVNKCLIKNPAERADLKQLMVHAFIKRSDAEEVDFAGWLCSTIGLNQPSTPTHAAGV

[9] = molecular target: T3, Aurora kinase A (Homo sapiens) (UniProt O14965); test: Inhibition of human full length Aurora A at 1 ug/ml by Z'-LYTE assay
T3 sequence (whole entry): T1 sequence (O14965 whole entry)

[10] = molecular target: T4, Serine/threonine-protein kinase Chk1 (Homo sapiens) (UniProt O14757); test: Inhibition of CHK1 (unknown origin) at 1 ug/ml relative to control
T4 sequence (whole entry): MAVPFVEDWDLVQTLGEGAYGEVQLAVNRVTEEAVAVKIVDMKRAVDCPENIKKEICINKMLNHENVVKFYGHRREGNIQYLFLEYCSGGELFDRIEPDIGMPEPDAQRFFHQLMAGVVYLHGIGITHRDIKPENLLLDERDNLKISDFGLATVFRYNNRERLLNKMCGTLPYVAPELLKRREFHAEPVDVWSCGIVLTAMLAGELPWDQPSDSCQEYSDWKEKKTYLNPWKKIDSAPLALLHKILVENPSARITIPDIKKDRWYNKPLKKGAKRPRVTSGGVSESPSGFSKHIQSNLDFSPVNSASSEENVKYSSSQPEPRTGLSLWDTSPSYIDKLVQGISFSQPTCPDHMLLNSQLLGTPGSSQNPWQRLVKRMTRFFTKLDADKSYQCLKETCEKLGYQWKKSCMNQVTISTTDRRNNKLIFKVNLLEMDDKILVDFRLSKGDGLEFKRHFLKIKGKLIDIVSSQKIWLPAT
How it was run: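 Fixed-concentration screen at 1 µg/mL using the luminescent ADP-Glo assay.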

[11] = molecular target: Serine/threonine-protein kinase B-raf (Homo sapiens) (UniProt P15056); test: Inhibition of BRAF (unknown origin) at 1 ug/ml relative to control
Serine/threonine-protein kinase B-raf (Homo sapiens), sequence (P15056 whole entry): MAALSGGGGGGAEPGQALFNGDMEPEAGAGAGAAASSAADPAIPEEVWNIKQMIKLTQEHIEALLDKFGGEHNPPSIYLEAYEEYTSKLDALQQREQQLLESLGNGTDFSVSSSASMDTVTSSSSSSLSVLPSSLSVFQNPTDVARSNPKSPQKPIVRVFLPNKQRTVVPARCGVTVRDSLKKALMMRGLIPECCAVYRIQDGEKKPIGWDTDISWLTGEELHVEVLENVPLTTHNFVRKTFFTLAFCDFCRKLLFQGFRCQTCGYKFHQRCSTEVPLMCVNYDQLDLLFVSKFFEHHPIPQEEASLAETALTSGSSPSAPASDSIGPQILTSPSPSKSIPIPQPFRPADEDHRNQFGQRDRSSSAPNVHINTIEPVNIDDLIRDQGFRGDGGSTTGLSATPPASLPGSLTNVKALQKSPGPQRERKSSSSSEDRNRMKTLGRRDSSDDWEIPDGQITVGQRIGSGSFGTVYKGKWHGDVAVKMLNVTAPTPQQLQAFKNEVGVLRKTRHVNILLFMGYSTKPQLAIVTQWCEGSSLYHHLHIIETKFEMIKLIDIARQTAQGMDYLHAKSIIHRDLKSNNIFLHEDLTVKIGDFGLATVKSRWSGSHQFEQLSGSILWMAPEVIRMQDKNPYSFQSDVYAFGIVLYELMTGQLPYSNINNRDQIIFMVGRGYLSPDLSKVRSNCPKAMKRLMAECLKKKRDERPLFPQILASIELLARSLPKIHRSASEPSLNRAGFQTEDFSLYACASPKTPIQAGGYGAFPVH

[12] = Apparent permeability across apical to basolateral side in MDCK cells by HPLC; type: ADME, cell-based, Canis lupus familiaris; settings: dog

Structure (SMILES) | IC50 (KB) [µM] | IC50 (A549) [µM] | inhibition [4] [%] | inhibition [5] [%] | inhibition [6] [%] | IC50 (Aurora kinase A) [nM] | inhibition [7] [%] | inhibition [8] [%] | inhibition [9] [%] | inhibition [10] [%] | inhibition [11] [%] | Papp A→B [12] [×10⁻⁶ cm/s] | IC50 [1] [µM] | IC50 [2] [µM] | IC50 [3] [µM]
CN(C(=O)c1ccc([N+](=O)[O-])cc1)c1ccc2[nH]c(-c3n[nH]c4ccccc34)cc2n1 | 20.2 | 34.5 |  |  |  |  |  |  |  |  |  |  | 19.9 | 6.8 | 18.4
COc1ccc(NC(=O)N(C)c2ccc3[nH]c(-c4n[nH]c5ccccc45)cc3n2)cc1 |  |  |  |  |  |  |  |  |  |  |  |  | 0.063 | 0.0079 | 
CCC(=O)N(C)c1ccc2[nH]c(-c3n[nH]c4ccccc34)cc2n1 | 9.3 | 15.7 |  |  |  |  |  |  |  |  |  |  | 10.8 | 6.13 | 33.5
COc1ccc(S(=O)(=O)N(C)c2ccc3[nH]c(-c4n[nH]c5ccccc45)cc3n2)cc1 | 22.1 | 24.2 |  |  |  |  |  |  |  |  |  |  | 22.4 | 4.34 | 13
CN(C(=O)c1ccco1)c1ccc2[nH]c(-c3n[nH]c4ccccc34)cc2n1 | 19.4 | 15.5 |  |  |  |  |  |  |  |  |  |  | 30 | 4.54 | 28.2
Cc1ccc(S(=O)(=O)N(C)c2ccc3[nH]c(-c4n[nH]c5ccccc45)cc3n2)cc1 | 9.5 | 27.1 |  |  |  |  |  |  |  |  |  |  | 13.3 | 3.03 | 16.3
CC(=O)N(C)c1ccc2[nH]c(-c3n[nH]c4ccccc34)cc2n1 | 10.3 | > 50 |  |  |  |  |  |  |  |  |  |  | 14.8 | 5.11 | 23.4
CN(C(=O)c1ccccc1)c1ccc2[nH]c(-c3n[nH]c4cc(C#N)ccc34)cc2n1 | 20.9 | 32.8 |  |  |  |  |  |  |  |  |  |  | 24 | 6.43 | > 50
COc1ccc(S(=O)(=O)N(C)c2ccc3[nH]c(-c4n[nH]c5ccccc45)cc3n2)cc1OC | 10.1 | > 50 |  |  |  |  |  |  |  |  |  |  | 16.7 | 6.32 | 26.6
COc1ccc(S(=O)(=O)N(C)c2ccc3[nH]c(-c4n[nH]c5ccccc45)cc3n2)c(OC)c1 | 10.2 | 25.9 |  |  |  |  |  |  |  |  |  |  | 21.8 | 5.18 | 10.8
COc1ccc(C(=O)N(C)c2ccc3[nH]c(-c4n[nH]c5ccccc45)cc3n2)cc1 | 12.9 | 14.6 |  |  |  |  |  |  |  |  |  |  | 29.5 | 3.32 | 23.7

The remaining compounds from weak to strong by IC50 (KB), led by results:

IC50 (KB) [µM] | IC50 (A549) [µM] | inhibition [4] [%] | inhibition [5] [%] | inhibition [6] [%] | IC50 (Aurora kinase A) [nM] | inhibition [7] [%] | inhibition [8] [%] | inhibition [9] [%] | inhibition [10] [%] | inhibition [11] [%] | Papp A→B [12] [×10⁻⁶ cm/s] | Structure (SMILES) | IC50 [1] [µM] | IC50 [2] [µM] | IC50 [3] [µM]
9.01 | 14.9 |  |  |  |  |  |  |  |  |  |  | COc1cccc(C(=O)N(C)c2ccc3[nH]c(-c4n[nH]c5ccccc45)cc3n2)c1 | 14.2 | 1.42 | 22
8.58 | 13.8 | 28.2 | 18.6 | 5.4 | 32 | 8.06 | 3.85 | 95.8 | 8.3 | 11.7 | 2.07 | CN(C(=O)c1ccccc1)c1ccc2[nH]c(-c3n[nH]c4ccccc34)cc2n1 | 10.6 | 4.85 | 12.5
8.39 | 24.4 |  |  |  |  |  |  |  |  |  |  | CN(C(=O)C(C)(C)C)c1ccc2[nH]c(-c3n[nH]c4ccccc34)cc2n1 | 18 | 4.99 | 22.2
8.35 | 18.2 |  |  |  |  |  |  |  |  |  |  | CN(c1ccc2[nH]c(-c3n[nH]c4ccccc34)cc2n1)S(=O)(=O)c1ccc(Cl)cc1 | 5.98 | 0.77 | 12.7
7.38 | 18.1 |  |  |  |  |  |  |  |  |  |  | CN(C(=O)CCc1ccccc1)c1ccc2[nH]c(-c3n[nH]c4ccccc34)cc2n1 | 11.2 | 4.73 | 20.9
7.22 | 9.65 |  |  |  |  |  |  |  |  |  |  | CN(C(=O)c1ccc(F)cc1)c1ccc2[nH]c(-c3n[nH]c4ccccc34)cc2n1 | 9.27 | 1.21 | 9.15
7.15 | 19.7 |  |  |  |  |  |  |  |  |  |  | CN(c1ccc2[nH]c(-c3n[nH]c4ccccc34)cc2n1)S(=O)(=O)c1ccc(Br)cc1 | 9.85 | 6.24 | 11.5
5.87 | 20.1 |  |  |  |  |  |  |  |  |  |  | CN(c1ccc2[nH]c(-c3n[nH]c4ccccc34)cc2n1)S(=O)(=O)c1cccc([N+](=O)[O-])c1 | 13.6 | 3.66 | 5.07
5.59 | 9.59 |  |  |  |  |  |  |  |  |  |  | CN(C(=O)c1ccccc1)c1ccc2[nH]c(-c3n[nH]c4cc(Cl)ccc34)cc2n1 | 13.1 | 5.62 | 11.3
4.38 | 19.4 |  |  |  |  |  |  |  |  |  |  | COc1ccc(OC)c(S(=O)(=O)N(C)c2ccc3[nH]c(-c4n[nH]c5ccccc45)cc3n2)c1 | 8.4 | 0.84 | 4.28
2.4 | 14 |  |  |  |  |  |  |  |  |  |  | CN(c1ccc2[nH]c(-c3n[nH]c4ccccc34)cc2n1)S(=O)(=O)c1ccccc1 | 6.74 | 3.7 | 12
1.78 | 4.25 |  |  |  |  |  |  |  |  |  |  | CN(C(=O)c1ccc(Br)cc1)c1ccc2[nH]c(-c3n[nH]c4ccccc34)cc2n1 | 6.11 | 1.08 | 3.46
1.33 | 8 |  |  |  |  |  |  |  |  |  |  | CN(c1ccc2[nH]c(-c3n[nH]c4ccccc34)cc2n1)S(=O)(=O)c1ccc(OC(F)(F)F)cc1 | 6.04 | 1.17 | 7.16
0.63 | 2.22 | 35.5 | 27.8 | 10.6 | 46 | 0.94 | 1.98 | 95 | 1 | 14.4 | 3.95 | CN(C(=O)c1ccc(Cl)cc1)c1ccc2[nH]c(-c3n[nH]c4ccccc34)cc2n1 | 3 | 0.45 | 2.42
0.015 |  |  |  |  |  |  |  |  |  |  |  | CC(=O)O[C@H]1C(=O)[C@@]2(C)[C@H]([C@H](OC(=O)c3ccccc3)[C@]3(O)C[C@H](OC(=O)[C@H](O)[C@@H](NC(=O)c4ccccc4)c4ccccc4)C(C)=C1C3(C)C)[C@]1(OC(C)=O)CO[C@@H]1C[C@@H]2O [PACLITAXEL] | 0.0049 | 0.0017 | 0.12
